This is an account of results in publication PMC4232467 (Nature chemical biology, 2014).

Structures are written as SMILES. In brackets after ≈: the same amount, converted by molar mass.

Common to all, as to assay: Susceptibility testing
Holding throughout (format): cell-based

For test [1], the system named is Escherichia coli (TEM-3) ESBL producer. Conditions: read-out: Minimum inhibitory concentrations (MICs; μg/mL) Escherichia coli (TEM-3). A digest of the protocol:
(§1)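 Broth susceptibility testing of clinical isolates resistant to third-generation cephalosporins, run and read per CLSI guidelines. […] Compounds were dissolved in DMSO and diluted into Mueller Hinton medium, with DMSO kept below 5%. Values are the average of three independent experiments.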

Test [2] concerns Escherichia coli (CTX-M-14) ESBL producer. Conditions: read-out: Minimum inhibitory concentrations (MICs; μg/mL) Escherichia coli (CTX-M-14). A digest of the protocol: as §1
The test system of test [3] is Citrobacter freundii (AmpC overproducer). Particulars: read-out: Minimum inhibitory concentrations (MICs; μg/mL) Citrobacter freundii. A digest of the protocol:
as §1

Test [4] relates to Enterobacter cloacae (AmpC overproducer). Conditions: read-out: Minimum inhibitory concentrations (MICs; μg/mL) Enterobacter cloacae. The gist of the method:
as §1

For the compound `CO/N=C(\C(=O)N[C@@H]1C(=O)N2C(C(=O)O)=C(COC(C)=O)CS[C@H]12)c1csc(N)n1` [Cefotaxime, cefotaxime], the MIC stood at 8 µg/mL (≈ 17.6 µM) in test [1], 256 µg/mL (≈ 562 µM) in test [2], 16 µg/mL (≈ 35.1 µM) in test [3] and 64 µg/mL (≈ 141 µM) in test [4].
